Assay outcomes deposited in PubChem by several laboratories.
Only some compounds are listed: those with a hit (about 2.4% of all), similar ones and a draw of the others.
H9c2 TAG inh – triacylglycerol accumulation inhibition. AID 651582. inhibition, % at 12.5 µM. H9c2 cells, Nile Red lipid (TAG) fluorescence; cells loaded with 200 µM oleic acid. hit rate 0.66% among 230,000;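 active = pattern-corrected inhibition of lipid staining of at least 50% with the nuclear-stain viability signal not falling by more than 50%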;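 also: 0% = DMSO wells and 100% = triacsin C control wells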
Tb MetRS inh – blocks T. brucei methionyl-tRNA synthetase activity; inhibition, % at 11.9 µM; purified T. brucei MetRS, ATP depletion, Kinase-Glo luminescence; hit rate 0.4% among 360,000;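 active = inhibition above a per-plate cutoff of the control wells' mean inhibition plus 3 SD, cut at about 5.5% in these data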;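 also: 0% = DMSO wells median and 100% = median of wells with control inhibitor compound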
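Dosing: 11.9 µM single point; system: parasite MetRS enzyme; technique: luminescence of leftover ATP; times: 15 min enzyme-compound preincubation, 2 h reaction, 10 min detection, 25 °C; replicates: each compound tested once; read-out basis: percent inhibition relative to median high and low control wells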
MC4R antag cAMP – blocks human MC4R cAMP signaling; P32245; hit rate 0.48% among 360,000; inhibition, % at 6.5 µM; MC4R-expressing cells, MTII-stimulated cAMP, LANCE TR-FRET;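 active = inhibition above its plate's cutoff, the mean of tested wells on that plate plus 3 SD, cut at about 29% in these data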;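 also: 0% = Melanotan II alone and 100% = Melanotan II plus saturating MCL0020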
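system = U2OS cells with stable human MC4R expression | also added = Melanotan II challenge after compound preincubation | dosing = one concentration, 6.5 µM nominal | incubation = compound 30 min, challenge 1 h, detection 1 h | measured by = TR-FRET with Eu-cAMP and labeled anti-cAMP, 671 nm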
NTR1 ag – NTR1 (human) agonism; P30989; hit rate 0.17% among 330,000; activation, % at 20 µM; NTR1-U2OS beta-arrestin-GFP spot imaging, agonist mode;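 active = activation at or above 40% of the spot to cytoplasm intensity ratio, with at least 20 cells analyzed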;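 also: 0% = DMSO without peptide and 100% = 100 nM NTR1 peptide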
Target sequence (P30989 whole entry, looked up): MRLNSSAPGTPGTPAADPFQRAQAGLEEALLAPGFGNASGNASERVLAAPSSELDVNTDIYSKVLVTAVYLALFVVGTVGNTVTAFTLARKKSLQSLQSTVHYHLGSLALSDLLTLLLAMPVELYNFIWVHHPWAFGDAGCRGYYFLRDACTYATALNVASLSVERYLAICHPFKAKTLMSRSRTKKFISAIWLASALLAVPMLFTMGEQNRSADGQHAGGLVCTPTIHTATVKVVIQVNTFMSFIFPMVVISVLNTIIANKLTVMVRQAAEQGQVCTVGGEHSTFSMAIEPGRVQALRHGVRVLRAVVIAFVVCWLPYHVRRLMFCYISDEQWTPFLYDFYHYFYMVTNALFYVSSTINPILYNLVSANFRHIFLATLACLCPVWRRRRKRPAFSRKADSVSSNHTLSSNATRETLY
aDG glyco up – alpha-DG glycosylation activation | hit rate 0.22% among 360,000 | activation, % at 10 µM | AID 624168 | Pro5-aDG cells, alpha-DG glycosylation AlphaScreen (IIH6); 0% Pro5, 100% B10-LARGE cell signal;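 active = activation of at least 8% versus controls, or a plate z-score of at least 8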;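 also: Pro5 are CHO cells carrying HIG-tagged alpha-DG that lacks glycosylation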
MC4R ag barr – agonists of human melanocortin 4 receptor (MC4R) beta-arrestin | U2OS MC4R beta-arrestin complementation, luminescence; percent of melanotan II response, DMSO zero | P32245 | activation, % at 8.9 µM | hit rate 0.98% among 360,000;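 active = activation above a per-plate cutoff, the mean activation of sample wells on that plate plus 3 SD, cut at about 8% in these data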
Tb MetRS conf – confirmation of Trypanosoma brucei MetRS inhibitors; shares compounds with Tb MetRS inh; T. brucei MetRS enzyme, luminescence (ATP depletion); inhibition, % at 11.9 µM; hit rate 93% among 1,400; AID 624412; in the data active = inhibition above about 7%
Jurkat cytotox – kills Jurkat cells in T. brucei MetRS counterscreen. shares compounds with Tb MetRS inh. Jurkat cells viability, ATP luminescence. inhibition, % at 8.3 µM. hit rate 12% among 1,400; in the data active = inhibition above about 15%;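 also: 0% = vehicle and 100% = reference inhibitor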
Tb MetRS inh FP – inhibits T. brucei methionyl tRNA synthetase in orthogonal FP test; inhibition, % at 11.9 µM; shares compounds with Tb MetRS inh; purified T. brucei MetRS, fluorescence polarization; AID 651607; hit rate 44% among 1,400; in the data active = inhibition above about 17%;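 also: 0% = vehicle wells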
Active calls of the source: *.

Screening Cc1ccc(CSCC(=O)Nc2ccccc2)cc1 returned Tb MetRS inh -1, MC4R antag cAMP 2, NTR1 ag 0, aDG glyco up 0 and MC4R ag barr -1.
For O=C(Nc1ccc2nc(-c3ccccc3)[nH]c2c1)c1ccco1 the results were H9c2 TAG inh 18, Tb MetRS inh 0, MC4R antag cAMP 1, NTR1 ag 1, aDG glyco up 0 and MC4R ag barr -1.
For O=C(CCc1nc2ccccc2c(=O)[nH]1)OCCOc1ccc(Cl)cc1 the results were H9c2 TAG inh -3, Tb MetRS inh 16*, MC4R antag cAMP -2, NTR1 ag 2, aDG glyco up 0, MC4R ag barr 0, Tb MetRS conf 30*, Jurkat cytotox 5 and Tb MetRS inh FP 19*.
For O=C(C[n+]1cc(-c2ccccc2)n2c1CCCCC2)c1ccc(Cl)cc1 the results were Tb MetRS inh 0, MC4R antag cAMP 3, NTR1 ag 0, aDG glyco up 0 and MC4R ag barr -3.
Cn1nc(C(F)(F)F)c(-c2cccc(C(F)(F)F)c2)c1NC(=O)Nc1ccc(F)cc1 was read as H9c2 TAG inh 10, Tb MetRS inh 41*, MC4R antag cAMP 6, NTR1 ag 13, aDG glyco up 0, MC4R ag barr 0, Tb MetRS conf 58*, Jurkat cytotox 10 and Tb MetRS inh FP 38*.
CN(C)S(=O)(=O)c1cccc(NC(=O)Cc2ccc(Cl)cc2)c1 was read as Tb MetRS inh 15*, MC4R antag cAMP 4, NTR1 ag 0, aDG glyco up 0, MC4R ag barr 0, Tb MetRS conf 27*, Jurkat cytotox 3 and Tb MetRS inh FP 21*.
Screening CCCC(=O)NC(=S)Nc1cccc(Cl)c1N1CCCCC1 returned Tb MetRS inh -1, MC4R antag cAMP 12, NTR1 ag 32, aDG glyco up 0 and MC4R ag barr 4.
For Cc1ccc(CN2CCC(c3nc4ccc(Cl)cc4[nH]3)CC2)cc1 the results were Tb MetRS inh 8.2*, MC4R antag cAMP 2, NTR1 ag 1, aDG glyco up 4, MC4R ag barr 1, Tb MetRS conf 25*, Jurkat cytotox 12 and Tb MetRS inh FP 8.
For CCOC(=O)Nc1nnc(/C=C/c2ccc(OC)cc2)s1 the results were Tb MetRS inh 0, MC4R antag cAMP -1, NTR1 ag -1, aDG glyco up 0 and MC4R ag barr -2.
For O=C(CSc1nnc(CCc2nc3ccccc3[nH]2)n1-c1ccccc1)NCc1ccccc1 the results were H9c2 TAG inh 7, Tb MetRS inh 6.2*, MC4R antag cAMP 3, NTR1 ag 0, aDG glyco up 0, MC4R ag barr 0, Tb MetRS conf 9.2*, Jurkat cytotox 5 and Tb MetRS inh FP -2.
`Cn1cc(CNC(=O)COc2ccc(Cl)cc2Cl)cn1` gave H9c2 TAG inh 24, Tb MetRS inh 2, MC4R antag cAMP -1, NTR1 ag -2, aDG glyco up 0 and MC4R ag barr 0.
`COc1ccc(OCC(=O)Nc2cccc(-c3nc4ccccc4[nH]3)c2)cc1` gave Tb MetRS inh 7.1*, MC4R antag cAMP 9, NTR1 ag 11, aDG glyco up 0, MC4R ag barr 4, Tb MetRS conf 12*, Jurkat cytotox 4 and Tb MetRS inh FP 31*.
O=Cc1ccc(-c2cccc([N+](=O)[O-])c2)o1 was read as H9c2 TAG inh 0, Tb MetRS inh 0, MC4R antag cAMP -1, NTR1 ag 2, aDG glyco up 0 and MC4R ag barr -2.
For COC(=O)c1ccc(-n2cncn2)c([N+](=O)[O-])c1 the results were Tb MetRS inh 16*, MC4R antag cAMP 19, NTR1 ag -1, aDG glyco up 0, MC4R ag barr 0, Tb MetRS conf 35*, Jurkat cytotox -5 and Tb MetRS inh FP 6.
Screening COc1ccc(CNC(=O)CSc2nnc3c(n2)[nH]c2ccccc23)cc1 returned Tb MetRS inh 42*, MC4R antag cAMP 3, NTR1 ag 0, aDG glyco up 0, MC4R ag barr -2, Tb MetRS conf 81*, Jurkat cytotox 4 and Tb MetRS inh FP 75*.
`Cc1c(NS(=O)(=O)c2cccc(C(=O)NCc3cccc(Cl)c3)c2)c(=O)n(-c2ccccc2)n1C` gave H9c2 TAG inh -3, Tb MetRS inh 18*, MC4R antag cAMP 10, aDG glyco up 0, MC4R ag barr -1, Tb MetRS conf 43*, Jurkat cytotox 6 and Tb MetRS inh FP 27*.
For OC(c1ccccc1)(c1ccccc1)C1CCN(CCCOc2ccc3c(c2)CCCC3)CC1 the results were Tb MetRS inh -1 and aDG glyco up 0.
`COc1ccc(C(C(=O)NC(C)(C)C)n2c(-c3ccc(-c4ccccc4)cc3)nc3ccccc32)cc1` (configuration not stated) gave Tb MetRS inh 0 and aDG glyco up 2.
Screening CCCC(=O)OC/C(O)=C(\C#N)c1nc2ccccc2[nH]1 returned H9c2 TAG inh -8, Tb MetRS inh 0, MC4R antag cAMP 15, NTR1 ag -2, aDG glyco up -1 and MC4R ag barr -3.
For COc1cccc(-n2c(SCC(=O)N3CCOCC3)nnc2-c2c[nH]c3ccccc23)c1 the results were H9c2 TAG inh 8, Tb MetRS inh 18*, MC4R antag cAMP 1, NTR1 ag -2, aDG glyco up 5, MC4R ag barr 1, Tb MetRS conf 30*, Jurkat cytotox 9 and Tb MetRS inh FP 6.
O=C(Nc1ccc(C(=O)O)cc1)/C(=C\C=C\c1ccccc1)NC(=O)c1ccc(Br)cc1 was read as H9c2 TAG inh 9, Tb MetRS inh 21*, MC4R antag cAMP -11, NTR1 ag 2, aDG glyco up 1, MC4R ag barr -3, Tb MetRS conf 40*, Jurkat cytotox 1 and Tb MetRS inh FP 39*.
